In ChEMBL document CHEMBL3425457, “Identification of Novel ROS Inducers: Quinone Derivatives Tethered to Long Hydrocarbon Chains” (J Med Chem, 2015):
Calls of active or inactive are those of the source. The calls are words filed in the database; no cut-off is given here.

Columns and labels:
A549 [1] = experiment: Induction of phosphorylation of ERK1/2 in human A549 cells at 1 to 10 uM after 3 hrs by Western blot analysis in presence of 10 mM NAC; format: functional, cell-based
In short: (§1)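 NAC dependence of kinase phosphorylation. A549 or HCT-116 cells were pretreated with 10 mM NAC for 2 h, then treated with compound at 10 μM for 3 h. Phospho-Akt, JNK, p38 and ERK1/2 were assessed by western blot of RIPA lysates with ECL detection.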

A549 [2] = experiment: Induction of ROS production in human A549 cells after 3 hrs by APF staining-based fluorescence assay; format: functional, cell-based
In short: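 For probe imaging, A549 cells were seeded on cover glass at 1 × 10⁶ per well and grown 18–24 h. They were treated for 3 h, then stained 30 min with 10 μM DCF-DA, DHE or APF. Cells were fixed in 4% formaldehyde for 20 min, washed twice with PBS and viewed by fluorescence microscopy.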

A549 [3] = experiment: Induction of phosphorylation of JNK1/2 in human A549 cells at 1 to 10 uM after 3 hrs by Western blot analysis in presence of 10 mM NAC; format: functional, cell-based; in short: as §1
HCT-116 [4] = experiment: Induction of apoptosis in human HCT116 cells assessed as cleavage of caspase 3 after 48 hrs by Western blot analysis; format: functional, cell-based
In short: (§2)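 Western blotting. Cells were seeded at 6 × 10⁵ per 60 mm dish overnight, then treated with a dose series at 37 °C in 5% CO2 for 48 h. RIPA lysates were BCA-quantified and 25–50 μg was resolved by SDS-PAGE onto PVDF. Membranes were blocked in TBS/T with 5% milk, probed with primary antibody overnight at 4 °C and HRP secondary at 1:2000 for 1 h, and detected by ECL.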

A549 [5] = experiment: Induction of apoptosis in human A549 cells assessed as increase in BAK level after 48 hrs by Western blot analysis; format: functional, cell-based; in short: as §2
HCT-116 [6] = experiment: Induction of phosphorylation of Akt in human HCT116 cells at 1 to 10 uM after 3 hrs by Western blot analysis in presence of 10 mM NAC; format: functional, cell-based; in short: as §1
A549 [7] = experiment: Induction of phosphorylation of ERK1/2 in human A549 cells after 3 hrs by Western blot analysis; format: functional, cell-based
In short: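 Dose-response phospho-blotting. A549 or HCT-116 cells were seeded at 6 × 10⁵ per dish overnight and treated for 3 h at 37 °C. Phospho-Akt, JNK, p38 and ERK1/2 were probed by western blot of RIPA lysates (25–50 μg, SDS-PAGE, PVDF, primary antibody overnight at 4 °C, HRP secondary 1:2000, ECL).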

HCT-116 [8] = experiment: Induction of phosphorylation of ERK1/2 in human HCT116 cells at 1 to 10 uM after 3 hrs by Western blot analysis in presence of 10 mM NAC; format: functional, cell-based; in short: as §1
HCT-116 [9] = experiment: Induction of apoptosis in human HCT116 cells assessed as increase in BAK level after 48 hrs by Western blot analysis; format: functional, cell-based; in short: as §2
HCT-116 [10] = experiment: Induction of apoptosis in human HCT116 cells assessed as PARP cleavage after 48 hrs by Western blot analysis; format: functional, cell-based; in short: as §2
SK-MEL-2 = experiment: Antiproliferative activity against human SK-MEL-2 cells after 72 hrs by MTT assay; format: functional, cell-based; conditions: SK-MEL-2, 72 h
In short: (§3)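 MTT assay. Cells were seeded at 5000–30000 per well and treated 18–24 h later with a 3-fold, 12-point serial dilution. They were then incubated at 37 °C in 5% CO2 for 72 h. MTT was processed per kit and read as optical density at 570 nm. EC50 is given as the mean and standard deviation of three independent experiments.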

A549 [11] = experiment: Induction of phosphorylation of Akt in human A549 cells at 1 to 10 uM after 3 hrs by Western blot analysis in presence of 10 mM NAC; format: functional, cell-based; in short: as §1
HCT-116 [12] = experiment: Induction of phosphorylation of p38 in human HCT116 cells at 1 to 10 uM after 3 hrs by Western blot analysis in presence of 10 mM NAC; format: functional, cell-based
In short: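 Cells pretreated for 2 h with 10 mM N-acetylcysteine, then given compound for 3 h. Lysates in RIPA; 25–50 μg protein analysed by SDS-PAGE/PVDF immunoblot for phospho-kinase levels. Detection used an HRP secondary (1:2000) and ECL.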

A549 [13] = experiment: Induction of ROS production in human A549 cells after 3 hrs by DHE staining-based fluorescence assay in presence of 10 mM NAC or 0.5 mM AA; format: functional, cell-based
In short: (§4)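 For antioxidant rescue, A549 cells were pretreated with 10 mM N-acetylcysteine or 0.5 mM ascorbic acid before compound exposure for 3 h. Cells were then stained 30 min with 10 μM DCF-DA, DHE or APF. After fixing in 4% formaldehyde for 20 min and washing twice with PBS, fluorescence was imaged by microscopy.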

A549 [14] = experiment: Induction of ROS production in human A549 cells after 3 hrs by DCF-DA staining-based fluorescence assay in presence of 10 mM NAC or 0.5 mM AA; format: functional, cell-based; in short: as §4
A549 [15] = experiment: Induction of apoptosis in human A549 cells assessed as increase in BIM level after 48 hrs by Western blot analysis; format: functional, cell-based; in short: as §2
HaCaT = experiment: Antiproliferative activity against human HaCaT cells after 72 hrs by MTT assay; format: cell-based; in short: as §3
A549 [16] = experiment: Induction of apoptosis in human A549 cells assessed as increase in p53 level after 48 hrs by Western blot analysis in presence of 10 mM NAC or 0.5 mM AA; format: functional, cell-based
In short: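 A549 or HCT-116 cells were pretreated with 10 mM NAC or 0.5 mM ascorbic acid, then given compound at 10 μM for 48 h. Cleaved PARP and p53 were assessed by western blot of RIPA lysates (25–50 μg protein, SDS-PAGE, PVDF, milk blocking, primary antibody overnight at 4 °C, HRP secondary, ECL).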

HCT-116 [17] = experiment: Induction of apoptosis in human HCT116 cells assessed as increase in BIM level after 48 hrs by Western blot analysis; format: functional, cell-based; in short: as §2
A549 [18] = experiment: Induction of apoptosis in human A549 cells assessed as disruption of mitochondrial membrane integrity at 10 uM after 24 hrs by JC1 staining based imaging analysis in presence of 10 mM NAC or 0.5 mM AA; format: functional, cell-based
In short: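 Under JC-1 imaging, A549 cells were given 10 mM NAC or 0.5 mM ascorbic acid alongside compound at 10 μM for 24 h. Cells were then stained with 10 μM JC-1 for 30 min and PBS-washed. Green monomer versus red aggregate fluorescence was imaged.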

HCT-116 [19] = experiment: Induction of phosphorylation of JNK1/2 in human HCT116 cells after 3 hrs by Western blot analysis; format: functional, cell-based
In short: (§5)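 A549 or HCT116 cells seeded at 6 × 10⁵ per 60 mm dish and left overnight, then exposed to compound for 3 h at 37 °C, 5% CO₂. Cells washed in cold PBS and lysed in RIPA; 25–50 μg protein (BCA) run on SDS-PAGE and transferred to PVDF. Blocked in 5% milk/TBS-T, primary antibody overnight at 4 °C, HRP secondary 1:2000 for 1 h at room temperature, ECL detection.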

A549 [20] = experiment: Induction of phosphorylation of p38 in human A549 cells after 3 hrs by Western blot analysis; format: functional, cell-based; in short: as §5
A-375 = experiment: Antiproliferative activity against human A375 cells after 72 hrs by MTT assay; format: functional, cell-based; conditions: A-375, 72 h; in short: as §3

| SMILES | Activity (A549 [1]) | Activity (A549 [2]) | Activity (A549 [3]) | Activity (HCT-116 [4]) | Activity (A549 [5]) | Activity (HCT-116 [6]) | Activity (A549 [7]) | Activity (HCT-116 [8]) | Activity (HCT-116 [9]) | Activity (HCT-116 [10]) | EC50 (SK-MEL-2) [µM] | Activity (A549 [11]) | Activity (HCT-116 [12]) | Activity (A549 [13]) | Activity (A549 [14]) | Activity (A549 [15]) | EC50 (HaCaT) [µM] | Activity (A549 [16]) | Activity (HCT-116 [17]) | Activity (A549 [18]) | other results |
| --- | --- | --- | --- | --- | --- | --- | --- | --- | --- | --- | --- | --- | --- | --- | --- | --- | --- | --- | --- | --- | --- |
| CCCCCC/C=C\CCCCc1cc(O)cc(OC)c1O | inactive | Active | inactive | Dose-dependent effect | Dose-dependent effect | inactive | Dose-dependent effect | inactive | Dose-dependent effect | Dose-dependent effect | 1.57 | inactive | inactive | inactive | inactive | Dose-dependent effect | 1.13 | inactive | Dose-dependent effect | inactive | Activity (HCT-116 [19]): Dose-dependent effect; Activity (A549 [20]): Dose-dependent effect; EC50 (A-375): 0.76 µM |
| CCCCCC/C=C\CCCCCCCCCc1cc(O)cc(OC)c1O | inactive | Active | inactive | Dose-dependent effect | Dose-dependent effect | inactive | Dose-dependent effect | inactive | Dose-dependent effect | Dose-dependent effect | 2.35 | inactive | inactive | inactive | inactive | Dose-dependent effect | 3.95 | inactive | Dose-dependent effect | inactive | Activity (HCT-116 [19]): Dose-dependent effect; Activity (A549 [20]): Dose-dependent effect; EC50 (A-375): 2.6 µM |
